In ChEMBL document CHEMBL3112390, “Discovery and SAR of 5-aminooctahydrocyclopentapyrrole-3a-carboxamides as potent CCR2 antagonists” (Bioorg Med Chem Lett, 2014):

Columns and labels:
[1] = AUC in rat at 10 mg/kg, po; assay type: ADME, organism-based; parameters: dose 10 mg/kg, route oral; details: plasma
Procedure, shortened: (§1)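 Rat pharmacokinetics after a single oral dose of 10 mpk given in 0.5% methocel. Maximum plasma concentration and plasma exposure (AUC) were taken from the plasma concentration–time profile.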

[2] = Cmax in rat at 10 mg/kg, po; assay type: ADME, organism-based; parameters: dose 10 mg/kg, route oral; details: in vivo; procedure, shortened: as §1
[3] = target: Voltage-gated inwardly rectifying potassium channel KCNH2 (Homo sapiens, UniProt Q12809); assay: Binding affinity to human ERG
Chain of Voltage-gated inwardly rectifying potassium channel KCNH2 (Q12809 whole entry): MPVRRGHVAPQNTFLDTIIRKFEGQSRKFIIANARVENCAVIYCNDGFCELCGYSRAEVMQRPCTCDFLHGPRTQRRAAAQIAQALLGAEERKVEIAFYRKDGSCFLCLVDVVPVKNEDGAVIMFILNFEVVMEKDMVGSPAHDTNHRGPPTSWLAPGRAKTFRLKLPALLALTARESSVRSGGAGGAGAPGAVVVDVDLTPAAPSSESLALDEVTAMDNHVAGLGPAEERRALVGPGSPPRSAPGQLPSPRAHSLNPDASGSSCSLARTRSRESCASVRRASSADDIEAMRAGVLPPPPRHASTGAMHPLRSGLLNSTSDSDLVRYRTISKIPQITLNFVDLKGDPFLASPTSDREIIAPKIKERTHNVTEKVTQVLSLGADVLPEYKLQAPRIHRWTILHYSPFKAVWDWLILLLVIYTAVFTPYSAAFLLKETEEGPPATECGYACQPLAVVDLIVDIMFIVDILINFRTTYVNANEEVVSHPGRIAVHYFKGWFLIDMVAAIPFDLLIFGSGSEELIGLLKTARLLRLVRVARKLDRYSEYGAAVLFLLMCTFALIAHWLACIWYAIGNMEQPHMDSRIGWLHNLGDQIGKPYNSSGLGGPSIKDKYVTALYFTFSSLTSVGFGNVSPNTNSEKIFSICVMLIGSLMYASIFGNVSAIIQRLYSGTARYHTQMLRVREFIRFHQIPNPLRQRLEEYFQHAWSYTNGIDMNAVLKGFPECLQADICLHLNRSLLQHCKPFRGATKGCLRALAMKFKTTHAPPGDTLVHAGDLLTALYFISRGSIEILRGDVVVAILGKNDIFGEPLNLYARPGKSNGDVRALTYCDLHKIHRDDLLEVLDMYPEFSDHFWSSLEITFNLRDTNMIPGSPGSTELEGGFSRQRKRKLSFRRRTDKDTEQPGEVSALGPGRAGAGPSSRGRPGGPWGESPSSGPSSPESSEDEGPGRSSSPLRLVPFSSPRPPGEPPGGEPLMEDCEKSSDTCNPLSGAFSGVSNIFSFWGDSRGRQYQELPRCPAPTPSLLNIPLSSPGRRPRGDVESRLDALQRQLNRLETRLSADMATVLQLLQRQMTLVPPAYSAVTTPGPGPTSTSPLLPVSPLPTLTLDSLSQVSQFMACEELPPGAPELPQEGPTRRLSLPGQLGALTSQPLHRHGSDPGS

[4] = target: C-C chemokine receptor type 2 (Homo sapiens, UniProt P41597); assay: Binding affinity to CCR2 receptor (unknown origin)
Chain of C-C chemokine receptor type 2 (P41597 whole entry): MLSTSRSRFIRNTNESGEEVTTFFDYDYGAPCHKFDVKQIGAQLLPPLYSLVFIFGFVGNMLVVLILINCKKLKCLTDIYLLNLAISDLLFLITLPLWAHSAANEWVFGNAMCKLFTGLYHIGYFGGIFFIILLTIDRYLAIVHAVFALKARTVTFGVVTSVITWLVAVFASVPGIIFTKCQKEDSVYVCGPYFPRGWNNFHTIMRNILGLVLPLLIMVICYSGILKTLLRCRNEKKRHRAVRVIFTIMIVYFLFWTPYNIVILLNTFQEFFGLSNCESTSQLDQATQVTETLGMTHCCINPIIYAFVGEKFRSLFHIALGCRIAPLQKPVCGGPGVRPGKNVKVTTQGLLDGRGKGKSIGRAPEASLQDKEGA

[5] = target: hERG (KCNH2) (Homo sapiens, UniProt Q12809); assay: Inhibition of human ERG at 3 uM by patchxpress assay
Chain of hERG (KCNH2) (Q12809 whole entry): as the sequence (Q12809 whole entry) above

SMILES | AUC [1] | Cmax [2] | IC50 [4] | IC50 [3] | inhibition at 3 µM [5]
COC1COCCC1N[C@@H]1C[C@H]2CN(C(=O)NC(C)C)C[C@@]2(C(=O)N2CCc3ncc(C(F)(F)F)cc3C2)C1 (mixture of isomers) | – | – | 410 nM | > 50000 nM | –
COC1COCCC1N[C@@H]1C[C@H]2CN(C(=O)NCc3ccccc3)C[C@@]2(C(=O)N2CCc3ncc(C(F)(F)F)cc3C2)C1 (mixture of isomers) | – | – | 57 nM | > 50000 nM | –
COC1COCCC1N[C@@H]1C[C@H]2CN(/C(N)=N\C#N)C[C@@]2(C(=O)N2CCc3ncc(C(F)(F)F)cc3C2)C1 (mixture of isomers) | – | – | 37 nM | > 50000 nM | –
COC1COCCC1N[C@@H]1C[C@H]2CN(C(=O)Oc3ccccc3)C[C@@]2(C(=O)N2CCc3ncc(C(F)(F)F)cc3C2)C1 (mixture of isomers) | – | – | 560 nM | > 50000 nM | –
COC1COCCC1N[C@@H]1C[C@H]2CN(C(=O)OCc3ccccc3)C[C@@]2(C(=O)N2CCc3ncc(C(F)(F)F)cc3C2)C1 (mixture of isomers) | – | – | 118 nM | > 50000 nM | –
COC1COCCC1N[C@@H]1C[C@H]2CN(C(=O)OCC3CCOCC3)C[C@@]2(C(=O)N2CCc3ncc(C(F)(F)F)cc3C2)C1 (mixture of isomers) | – | – | 32 nM | – | –
COC1COCCC1N[C@@H]1C[C@H]2CN(C(=O)OCCC3CCOCC3)C[C@@]2(C(=O)N2CCc3ncc(C(F)(F)F)cc3C2)C1 (mixture of isomers) | 427 ng·h/mL | 145 ng/mL | 31 nM | > 50000 nM | 7.3%
COC1COCCC1N[C@@H]1C[C@H]2CNC[C@@]2(C(=O)N2CCc3ncc(C(F)(F)F)cc3C2)C1 (mixture of isomers) | – | – | – | > 50000 nM | –
COC1COCCC1N[C@@H]1C[C@H]2CN(C)C[C@@]2(C(=O)N2CCc3ncc(C(F)(F)F)cc3C2)C1 (mixture of isomers) | – | – | – | > 50000 nM | –
CCN1C[C@@H]2C[C@@H](NC3CCOCC3OC)C[C@]2(C(=O)N2CCc3ncc(C(F)(F)F)cc3C2)C1 (mixture of isomers) | – | – | 629 nM | 42600 nM | –
COC1COCCC1N[C@@H]1C[C@H]2CN(C(C)C)C[C@@]2(C(=O)N2CCc3ncc(C(F)(F)F)cc3C2)C1 (mixture of isomers) | – | – | 1210 nM | > 50000 nM | –
COC1COCCC1N[C@@H]1C[C@H]2CN(C3CC3)C[C@@]2(C(=O)N2CCc3ncc(C(F)(F)F)cc3C2)C1 (mixture of isomers) | – | – | 180 nM | – | –
COC1COCCC1N[C@@H]1C[C@H]2CN(C3COC3)C[C@@]2(C(=O)N2CCc3ncc(C(F)(F)F)cc3C2)C1 (mixture of isomers) | – | – | 126 nM | > 50000 nM | –
COC1COCCC1N[C@@H]1C[C@H]2CN(c3ccccc3)C[C@@]2(C(=O)N2CCc3ncc(C(F)(F)F)cc3C2)C1 (mixture of isomers) | – | – | 62 nM | 22900 nM | –
COC1COCCC1N[C@@H]1C[C@H]2CN(c3nccs3)C[C@@]2(C(=O)N2CCc3ncc(C(F)(F)F)cc3C2)C1 (mixture of isomers) | – | – | 152 nM | > 50000 nM | –
COC1COCCC1N[C@@H]1C[C@H]2CN(C(=O)/C=C/c3ccccc3)C[C@@]2(C(=O)N2CCc3ncc(C(F)(F)F)cc3C2)C1 (mixture of isomers) | – | – | – | 24100 nM | –
COC1COCCC1N[C@@H]1C[C@H]2CN(C(=O)/C=C/C(C)(C)C)C[C@@]2(C(=O)N2CCc3ncc(C(F)(F)F)cc3C2)C1 (mixture of isomers) | – | – | 68 nM | > 50000 nM | –
COC1COCCC1N[C@@H]1C[C@H]2CN(C(=O)C#CC3CC3)C[C@@]2(C(=O)N2CCc3ncc(C(F)(F)F)cc3C2)C1 (mixture of isomers) | – | – | 87 nM | 49600 nM | –

Continued, in another order:

AUC [1] | Cmax [2] | IC50 [4] | SMILES | IC50 [3] | inhibition at 3 µM [5]
74 ng·h/mL | 70.6 ng/mL | 64 nM | COC1COCCC1N[C@@H]1C[C@H]2CN(C(N)=O)C[C@@]2(C(=O)N2CCc3ncc(C(F)(F)F)cc3C2)C1 (mixture of isomers) | > 50000 nM | –
– | – | 77 nM | CNC(=O)N1C[C@@H]2C[C@@H](NC3CCOCC3OC)C[C@]2(C(=O)N2CCc3ncc(C(F)(F)F)cc3C2)C1 (mixture of isomers) | > 50000 nM | –
– | – | 410 nM | COC(=O)N1C[C@@H]2C[C@@H](NC3CCOCC3OC)C[C@]2(C(=O)N2CCc3ncc(C(F)(F)F)cc3C2)C1 (mixture of isomers) | > 50000 nM | –
– | – | 59 nM | COC1COCCC1N[C@@H]1C[C@H]2CN(C(=O)OCC(C)(C)C)C[C@@]2(C(=O)N2CCc3ncc(C(F)(F)F)cc3C2)C1 (mixture of isomers) | > 50000 nM | –
– | – | 35 nM | COC1COCCC1N[C@@H]1C[C@H]2CN(C(=O)OCC(C)C)C[C@@]2(C(=O)N2CCc3ncc(C(F)(F)F)cc3C2)C1 (mixture of isomers) | > 50000 nM | –
– | – | 82 nM | COCCOC(=O)N1C[C@@H]2C[C@@H](NC3CCOCC3OC)C[C@]2(C(=O)N2CCc3ncc(C(F)(F)F)cc3C2)C1 (mixture of isomers) | > 50000 nM | –
– | – | 45 nM | COC1COCCC1N[C@@H]1C[C@H]2CN(C(=O)OCCNC(C)=O)C[C@@]2(C(=O)N2CCc3ncc(C(F)(F)F)cc3C2)C1 (mixture of isomers) | > 50000 nM | –
– | – | 33 nM | COC1COCCC1N[C@@H]1C[C@H]2CN(C(=O)OCCN3CCCC3)C[C@@]2(C(=O)N2CCc3ncc(C(F)(F)F)cc3C2)C1 (mixture of isomers) | > 50000 nM | –
– | – | 41 nM | COC1COCCC1N[C@@H]1C[C@H]2CN(C(=O)OCCN3CCOCC3)C[C@@]2(C(=O)N2CCc3ncc(C(F)(F)F)cc3C2)C1 (mixture of isomers) | > 50000 nM | –
– | – | 395 nM | COC1COCCC1N[C@@H]1C[C@H]2CN(C(C)=O)C[C@@]2(C(=O)N2CCc3ncc(C(F)(F)F)cc3C2)C1 (mixture of isomers) | > 50000 nM | –
